Drawing on ChEMBL document CHEMBL2406967, “Contribution of Cage-Shaped Structure of Physalins to Their Mode of Action in Inhibition of NF-κB Activation” (ACS Med Chem Lett, 2013), this text covers IC50, inhibition and Ratio IC50 for 21 compounds.

Molecules are shown by their SMILES. Active and inactive are the calls of the source. The calls are words filed in the database; no cut-off is given here.

Test [1] is described as follows: Inhibition of TNFalpha-induced NF-kappaB activation (unknown origin) expressed in human HeLa cells pretreated 30 mins before TNFalpha addition after 7 hrs by luciferase reporter gene assay. In kind it is cell-based. The procedure, abridged: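 HeLa cells stably transfected with an NF-κB reporter construct, stimulated with TNF-α; IC50 values are means of three independent experiments, with standard deviation.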
In general terms: Reporter assays use an easily measured gene product as a stand-in for the process of interest.

Test [2] deals with HeLa. The test is described as follows: Inhibition of NF-kappaB (unknown origin) expressed in human HeLa cells assessed as inhibition of TNFalpha-induced p50 nuclear translocation pretreated 30 mins before TNFalpha addition measured after 15 mins by Western blot analysis. Background: A western blot detects proteins with antibodies after separation by electrophoresis.
Test [3] relates to HeLa. The experiment in a line: Inhibition of NF-kappaB (unknown origin) expressed in human HeLa cells assessed as inhibition of TNFalpha-induced RelA nuclear translocation pretreated 30 mins before TNFalpha addition measured after 15 mins by Western blot analysis.
Test [4] concerns the target T1, NF-kappa-B inhibitor alpha (Homo sapiens) (UniProt P25963).
T1 sequence (whole entry): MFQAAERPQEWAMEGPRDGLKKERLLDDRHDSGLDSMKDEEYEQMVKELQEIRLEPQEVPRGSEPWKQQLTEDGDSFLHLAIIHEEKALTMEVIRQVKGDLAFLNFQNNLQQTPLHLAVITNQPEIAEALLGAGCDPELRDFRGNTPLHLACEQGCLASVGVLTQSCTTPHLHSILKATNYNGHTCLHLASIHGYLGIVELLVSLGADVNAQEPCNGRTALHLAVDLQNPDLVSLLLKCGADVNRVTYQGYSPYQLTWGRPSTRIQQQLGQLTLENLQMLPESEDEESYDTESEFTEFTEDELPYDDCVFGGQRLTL
The test is described as follows: Inhibition of TNFalpha-induced IkappaBalpha (unknown origin) degradation expressed in human HeLa cells at 50 uM pretreated […] before TNFalpha addition […] by ELISA. The test is classed as cell-based. For orientation: In an ELISA, binding on a coated surface is turned into a signal by an enzyme label.

In test [5] the test system is HeLa. The experiment in a line: Ratio of IC50 for TNFalpha-induced NF-kappaB (unknown origin) activation expressed in human HeLa cells to IC50 for TNFalpha-induced IkappaBalpha (unknown origin) phosphorylation expressed in human HeLa cells. The test is classed as cell-based.
Test [6] relates to HeLa. The experiment in a line: Inhibition of NF-kappaB (unknown origin) expressed in human HeLa cells assessed as inhibition of TNFalpha-induced DNA binding of p50 pretreated 30 mins before TNFalpha addition measured after 30 mins by EMSA.
For test [7], the system named is HeLa. The experiment in a line: Inhibition of NF-kappaB (unknown origin) expressed in human HeLa cells assessed as inhibition of TNFalpha-induced DNA binding of RelA pretreated 30 mins before TNFalpha addition measured after 30 mins by EMSA.
Test [8] relates to HeLa. The experiment in a line: Inhibition of NF-kappaB (unknown origin) expressed in human HeLa cells assessed as inhibition of TNFalpha-induced p50 nuclear translocation at 100 uM […] by Western blot analysis. The test is classed as cell-based. The procedure, abridged:
(§1)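 HeLa cells pretreated 30 min with a range of compound concentrations or DMSO, then stimulated with TNF-α (50 ng/mL) for 15 min. Cytoplasmic and nuclear fractions were immunoblotted for RelA and p50. Tubulin marked the cytoplasmic fraction and PARP the nuclear fraction.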

Test [9] has as its system HeLa. The test is described as follows: Inhibition of NF-kappaB (unknown origin) expressed in human HeLa cells assessed as inhibition of TNFalpha-induced RelA nuclear translocation at 100 uM […] by Western blot analysis. The test is classed as cell-based. The procedure, abridged:
as §1

The term IC50 denotes the concentration needed to halve the response being measured. Regarding `CC1=C(C)C(=O)O[C@@H]([C@](C)(O)C2=CC[C@@]3(O)[C@@H]4CC=C5CC=CC(=O)[C@]5(C)[C@H]4CC[C@]23C)C1`, in [1], the IC50 worked out at 20.8 µM.

With `CC1=C(C)C(=O)O[C@@H]([C@](C)(O)[C@H]2CC[C@@]3(O)[C@@H]4CC=C5CC=CC(=O)[C@]5(C)[C@H]4CC[C@]23C)C1`, in test [1], the IC50 came out at 20.7 µM.

As a reminder, the inhibition is the drop in the measured response relative to a control, in per cent. `C=C1C(=O)O[C@@H]2C[C@@]1(C)[C@@H]1C(=O)[C@]3(O)O[C@]14[C@@]2(C)OC(=O)[C@@]4(O)CC[C@H]1[C@H]3CC=C2CC=CC(=O)[C@@]21C`: the inhibition result with HeLa [2] was “Dose-dependent effect”; in the test with HeLa [3], “Dose-dependent effect”; in test [4], 0.8%. Moreover, in test [1], the IC50 was found to be 6.54 µM.

With `C[C@]12C(=O)C=CCC1=C[C@@H](O)[C@@H]1[C@@H]2CC[C@@]2(O)C(=O)O[C@@]3(C)[C@H]4C[C@]5(C)[C@@H](CO[C@@]16O[C@]23[C@H]5C6=O)C(=O)O4`, the IC50 in [1] came to 11.4 µM. Also, the inhibition in [4] was -3.8%.

For the compound `C[C@]12C(=O)C=CCC1=CC[C@@H]1[C@@H]2CC[C@]2(O)C(=O)O[C@@]3(C)[C@H]4C[C@@](C)([C@@H]5C(=O)[C@]1(O)O[C@@]532)[C@](C)(O)C(=O)O4`, the IC50 in test [1] was above 50 µM.

For the compound `C[C@H]1C(=O)OC[C@H]1C[C@@H](O)[C@](C)(O)[C@]1(O)CC[C@@]2(O)[C@@H]3CC=C4CC=CC(=O)[C@]4(C)[C@H]3CC[C@]12C`, the IC50 in [1] is 33.2 µM.

For the compound `C[C@H]1C(=O)OC[C@H]1C[C@@H](O)[C@](C)(O)[C@@]1(O)CC[C@@]2(O)[C@@H]3CC=C4CC=CC(=O)[C@]4(C)[C@H]3CC[C@]12C`, the IC50 in test [1] came out at 32.4 µM.

On to `C#C[C@]12O[C@H]3OC[C@H]4C(=O)O[C@H](C[C@@]4(C)[C@@H]1C3=O)[C@]2(C)O`, for which, in [1], the IC50 was 104 µM.

For `C[C@@]12C[C@H]3OC(=O)[C@@H]1CO[C@@H]1O[C@@]4([C@H](O)C(=O)O[C@@]34C)[C@H]2C1=O`, the IC50 in test [1] is above 200 µM.

Take `CC(=O)O[C@@H]1C(=O)O[C@@]2(C)[C@H]3C[C@]4(C)[C@@H](CO[C@@H]5O[C@]12[C@H]4C5=O)C(=O)O3`: in test [1], the IC50 is above 200 µM.

For `C[C@@]12C[C@H]3OC(=O)[C@@H]1CO[C@@H]1O[C@@]4([C@H](OCc5ccccc5)C(=O)O[C@@]34C)[C@H]2C1=O`, the IC50 in test [1] was found to be 43.6 µM.

As to `C=C1C(=O)O[C@@H]2C[C@@]1(C)[C@@H]1C(=O)[C@@H](O)O[C@@]13[C@H](OCc1ccccc1)C(=O)O[C@@]23C`, the IC50 in [1] stood at 85.8 µM.

In the case of `C[C@@]12C[C@H]3OC(=O)[C@]1(O)CO[C@]14O[C@@]5([C@H]2C1=O)[C@@]3(C)OC(=O)[C@@]5(O)CC[C@H]1[C@H]4C[C@H]2O[C@]23CC=CC(=O)[C@]13C` [25-HYDROXY PHYSALIN F], in test [1], the IC50 was found to be 4.38 µM. For the same compound, the inhibition in test [4] turned out to be 29%. Moreover, the Ratio IC50 with HeLa [5] was found to be 10.

Consider `C[C@@]12C[C@H]3OC(=O)[C@]1(O)CO[C@]14O[C@@]5([C@H]2C1=O)[C@@]3(C)OC(=O)[C@@]5(O)CC[C@H]1[C@H]4C[C@@H]2O[C@@]23CC=CC(=O)[C@]13C` [25-HYDROXY PHYSALIN J], for which the IC50 in test [1] is above 50 µM.

As to `C=C1C(=O)O[C@@H]2C[C@@]1(C)[C@@H]1C(=O)[C@]3(O)O[C@]14[C@@]2(C)OC(=O)[C@@]4(O)CC[C@H]1[C@H]3[C@H](O)C=C2CC=CC(=O)[C@@]21C` [PHYSALIN A], in test [1], the IC50 turned out to be 22.7 µM. Moreover, the inhibition in [4] is -3.4%.

Take `C[C@]12C(=O)C=CCC1=CC[C@@H]1[C@@H]2CC[C@]2(O)C(=O)O[C@@]3(C)[C@H]4C[C@]5(C)[C@@H](CO[C@@]16O[C@@]32[C@H]5C6=O)C(=O)O4` [PHYSALIN B]: the inhibition result is “Dose-dependent effect” with HeLa [6]; “Dose-dependent effect” with HeLa [7]; “Dose-dependent effect” in the test with HeLa [2]; “Dose-dependent effect” with HeLa [3]; 7% in test [4]. Also, the IC50 in test [1] is 6.07 µM.

With `C[C@@]12C[C@H]3OC(=O)[C@@H]1CO[C@]14O[C@]5([C@H]2C1=O)[C@@](O)(CC[C@H]1[C@H]4C[C@H]2O[C@]24CC=CC(=O)[C@]14C)C(=O)O[C@@]35C` [PHYSALIN F], in test [1], the IC50 was 2.53 µM. Moreover, the inhibition in test [4] was 45.2%. Moreover, the Ratio IC50 with HeLa [5] was 10.

On to `C[C@@]12C[C@H]3OC(=O)[C@@H]1CO[C@@]14O[C@]5(C2C1=O)[C@@](O)(CC[C@H]1[C@H]4C[C@@H]2O[C@@]24CC=CC(=O)[C@]14C)C(=O)O[C@@]35C` [PHYSALIN J], for which the IC50 in [1] is 36.2 µM.

Regarding `C[C@@H]1C(=O)O[C@@H]2C[C@@]1(C)[C@@H]1C(=O)[C@]3(O)O[C@]14[C@@]2(C)OC(=O)[C@@]4(O)CC[C@H]1[C@H]3[C@H](O)C=C2CC=CC(=O)[C@@]21C` [PHYSALIN O], the IC50 in [1] is above 50 µM.

Turning to `CC1=C(C)C(=O)O[C@@H]([C@](C)(O)[C@]2(O)CC[C@@]3(O)[C@@H]4C[C@H]5O[C@]56CC=CC(=O)[C@]6(C)[C@H]4CC[C@]23C)C1` [WITHANOLIDE E], in test [1], the half-maximal inhibitory concentration (IC50) stood at 0.98 µM. Further, the inhibition in test [4] was found to be 46.8%. Further, the Ratio IC50 with HeLa [5] came to 10.

For the compound `CC1=C(C)C(=O)O[C@@H]([C@](C)(O)[C@]2(O)CC[C@@]3(O)[C@@H]4CC=C5CC=CC(=O)[C@]5(C)[C@H]4CC[C@]23C)C1` [WITHANOLIDE F], the inhibition result with HeLa [6] and with HeLa [7] was “Dose-dependent effect” throughout. In addition, the inhibition entry in the test with HeLa [8] and in the test on HeLa [9] was “Active” in each case. The IC50 in [1] was 2 µM.
